Measurements collected from several papers.
Observed: metabolic stability
Species: human

| Compound | medium | tested at | pH | half-life [min] |
| --- | --- | --- | --- | --- |
| Cc1cnc(Nc2ccc(C(=O)NC3CCNCC3)c(F)c2)nc1Nc1cc(NS(=O)(=O)C(C)(C)C)cc(C(=O)NCCOCCOCCOCCC(=O)N2CCC(NC(=O)c3ccc(Nc4ncc(C)c(Nc5ccc(Cl)c(NS(=O)(=O)C(C)(C)C)c5)n4)cc3F)CC2)c1 | liver microsomes |  |  | 8.2 |
| CCCN(C)Cc1cc(-c2[nH]c3cccc(F)c3c(=O)c2C)ccc1Cc1ccc(OC(F)(F)F)cc1 | liver microsomes |  |  | 1.67 |
| O=C(NC1CCC1)c1ccc2nc(-c3cccc(NS(=O)(=O)NCCN4CCCCC4)c3)cn2c1 | liver microsomes | 1 µM |  | 21 |
| CCS(=O)(=O)Nc1cccc(-c2cn(C)c(=O)c3ccccc23)c1 | liver microsomes |  |  | 315 |
| COc1ccc(CNc2c(CO)cnc3c(C4CC4)cc(C#N)cc23)cc1Cl | liver microsomes |  |  | 19.5 |
| O=S(=O)(Nc1cccc(-c2nnn[nH]2)c1)c1ccc(Cl)c2nonc12 | liver microsomes |  |  | 200 |
| CO[C@@H](C[C@H]1C(C)=CC[C@@H]2[C@]3(C)C[C@H](O[C@@H]4O[C@@H](C)[C@H](OC(=O)c5cccc(O)c5)[C@@H](O[C@@H]5O[C@H](CO)[C@@H](O)[C@H](O)[C@H]5NC(C)=O)[C@H]4O)[C@@H](O)C(C)(C)[C@H]3CC[C@]21C)[C@H](N)C(=O)O.O=C(O)C(F)(F)F | hepatocytes | 1 µM |  | > 360 |
| C/C=C/C[C@H](C)[C@@H](OC)[C@@H](C)[C@H](O)C[C@H]1OC(=O)C=C[C@H]1CC | liver microsomes |  |  | < 7 |
| CC[C@@H]1C=CC(=O)O[C@@H]1C[C@@H](O)[C@H](C)[C@H](O)[C@@H](C)Cc1ccc(F)cc1 | liver microsomes |  |  | < 7.7 |
| O=C(N[C@H](Cc1c[nH]c2ccccc12)C(=O)Nc1ccncc1)c1ccc(-c2cccc(F)c2)cc1F | liver microsomes |  |  | 18 |
| CCCCOC(=O)NS(=O)(=O)c1sc(CC(C)C)cc1-c1ccc2c(c1)CCN(C(C)=O)C2 | liver microsomes | 1 µM | pH 7.4 | 8.7 |
| O=C(N[C@H](Cc1c[nH]c2ccccc12)C(=O)Nc1ccncc1)c1ccc(-c2cc(F)ccc2F)cc1F | liver microsomes |  |  | 17 |
| CCNc1nc2c(c(N3CC(=O)Nc4cc(OC)ccc43)n1)CCC2 | liver microsomes |  |  | 16.7 |
| CCOc1ccc2ccc(=O)oc2c1 | liver microsomes | 1 µM | pH 7.4 | 10 |
| CCOC(=O)NS(=O)(=O)c1sc(CC(C)C)cc1-c1ccc2c(c1)CN(C(C)=O)C2 | liver microsomes | 1 µM | pH 7.4 | 7.8 |
| COc1ccc(-c2ocnc2C(=O)NCCCn2cncn2)cc1Cl | liver microsomes |  |  | 78.7 |
| CC[C@@H]1C=CC(=O)O[C@@H]1C[C@@H](O)[C@H](C)[C@H](OC)[C@@H](C)Cc1ccc(F)cc1 | liver microsomes |  |  | 3.3 |
| Cc1cccc(-n2ncc(Br)c(Br)c2=O)c1 | liver microsomes |  |  | 7.1 |
| O=C(OC(C(F)(F)F)C(F)(F)F)N1Cc2ccc(OCCN3CCOCC3)cc2C1 | liver microsomes |  |  | 40 |
| O=C1CCN(C(=O)Nc2ccc(F)c(Cl)c2)[C@H]2CCCC[C@@H]12 (relative stereo) | liver microsomes |  |  | > 56 |
| C[C@H](CCCOc1cccc(CO)c1)[C@H]1CC[C@H]2[C@@H]3CC=C4C[C@@H](O)CC[C@]4(C)[C@H]3CC[C@]12C | liver microsomes | 1 µM | pH 7.4 | 330 |
| COc1ccc([C@@H]2Sc3ccccc3N(CCN(C)C)C(=O)[C@@H]2OC(C)=O)cc1 | hepatocytes | 1 µM |  | 91.8 |
| CCCCOC(=O)NS(=O)(=O)c1sc(CC(C)C)cc1-c1ccc2c(c1)CN(C(C)=O)C2 | liver microsomes | 1 µM | pH 7.4 | 2.4 |
| O=C(CC1Cc2ccccc2C1)N[C@H](CN1CCCC1)[C@H](O)c1ccc(OC(F)(F)F)cc1 | liver microsomes | 1 µM | pH 7.4 | 84 |
| CCOC(=O)NS(=O)(=O)c1sc(CC(C)C)cc1-c1ccc2c(c1)CN(C)C(=O)C2 | liver microsomes | 1 µM | pH 7.4 | 7.8 |
| CC[C@@H]1C=CC(=O)O[C@@H]1C[C@@H](O)[C@H](C)[C@H](OC)[C@@H](C)Cc1ccccc1 | liver microsomes |  |  | 5.4 |
| O=C(O)Cc1ccccc1Nc1c(Cl)cccc1Cl | hepatocytes | 1 µM |  | 18.4 |
| Cc1ccc(S(=O)(=O)Nc2cccc(-c3nnn[nH]3)c2)cc1C(F)(F)F | liver microsomes |  |  | 4 |
